N-glyco inh – N-linked glycosylation inhibition; D54 ERlucT glycosylation luciferase reporter, 24 h; percent of 100 nM tunicamycin response; reporter increase, % at 12.5 µM; 360,000 compounds, 0.23% hits; AID 588692;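 active = mean luciferase reporter signal, scaled so untreated is 0 and the glycosylation-blocking control 100, at or above a set limit in every replicate; inconclusive = mean reaches the limit but not every replicate does; inactive = mean below the limit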;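 also: luciferase carries N-glycosylation sites so blocking glycosylation raises the light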
RAD52 inh – inhibitors of human RAD52 DNA annealing | P43351 | recombinant RAD52 DNA annealing, FRET fluorescence | inhibition, % at 18.7 µM | 360,000 compounds, 0.46% hits | AID 651710;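 active = every replicate showing at least 50% inhibition; inconclusive = mean inhibition at least 50% but not in every replicate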
Target sequence (P43351 whole entry, looked up): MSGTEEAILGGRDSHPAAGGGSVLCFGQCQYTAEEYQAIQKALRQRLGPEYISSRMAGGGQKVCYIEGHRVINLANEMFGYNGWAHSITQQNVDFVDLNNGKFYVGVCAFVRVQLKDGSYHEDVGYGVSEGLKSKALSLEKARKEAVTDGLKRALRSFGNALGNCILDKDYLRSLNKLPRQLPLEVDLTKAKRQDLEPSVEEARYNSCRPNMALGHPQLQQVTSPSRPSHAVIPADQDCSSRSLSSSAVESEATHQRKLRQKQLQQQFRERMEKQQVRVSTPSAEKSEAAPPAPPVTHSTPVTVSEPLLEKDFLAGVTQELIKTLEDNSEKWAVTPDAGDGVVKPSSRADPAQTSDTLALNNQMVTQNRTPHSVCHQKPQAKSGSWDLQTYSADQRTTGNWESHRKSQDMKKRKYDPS
FN deposition inh – fibronectin deposition inhibition. AH1F fibroblasts, Alexa488-fibronectin deposition fluorescence, overnight. inhibition, % at 12.6 µM. 350,000 compounds, 0.086% hits. AID 743247;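 active = mean inhibition across replicates of 30% or more, regardless of how many single replicates reach that level; inconclusive = mean under 30% yet at least half of replicates reach 30%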
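Test system: AH1F fibroblast monolayer depositing Alexa488-labelled fibronectin into matrix. Input: 10000 cells per well. Technique: fluorescence, ex 485 nm, em 525 nm. Buffer or medium: DMEM plus 2% serum, read in PBS. Timing: 1 h cell adhesion before compound, then overnight fibronectin incubation. Compound: single dose, pinned. Read-out basis: inhibition from reduced deposited-fibronectin fluorescence.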
RAD54 branch – blocks human RAD54 Holliday junction branch migration; Q92698; FAM/BHQ fluorescence; inhibition, % at 10.4 µM; 360,000 compounds, 0.14% hits; AID 602329;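 active = mean normalized replicate activity at least 40 and at least half of replicates scoring 40 or more; inconclusive = only one of the two criteria met; inactive = mean below 40 and under half of replicates reaching 40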;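 also: inhibitors cause a drop in the FAM fluorescence signal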
AF4-AF9 inh – blocks AF4 peptide binding to human AF9. AlphaScreen, biotin-AF4 peptide binding to FLAG-AF9. inhibition, % at 10 µM. AID 651704. 350,000 compounds, 0.47% hits;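 active = every replicate reaching a set inhibition limit, whatever the replicate mean, cut at about 25% in these data; inconclusive = mean inhibition reaches that limit but some replicates miss it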
NSD2 inh – blocks human histone methyltransferase NSD2; O96028; AID 743445; inhibition, % at 12.5 µM; 310,000 compounds, 0.54% hits; NSD2 peptide methylation, AlphaScreen, 120 min; in the data active = inhibition above about 50%
Large screens that a line does not name were inactive. Hits are enriched below; roughly 1.2% of the tested compounds scored in any of these assays.

C[C@@H]1CN([C@@H](C)CO)C(=O)c2cc(-c3ccccc3)cnc2O[C@@H]1CN(C)C(=O)Nc1ccccc1	none (no result: N-glyco inh, RAD52 inh, AF4-AF9 inh, NSD2 inh)
CCCN(C)C[C@@H]1Oc2ncc(C#Cc3cccc(OC)c3)cc2C(=O)N([C@H](C)CO)C[C@@H]1C	RAD52 inh 53 (no result: N-glyco inh, RAD54 branch, NSD2 inh)
COC(=O)c1sc(S(=O)(=O)NCCCN(C)C)c(C(=O)OC)c1C	none
CCOC(=O)c1cnc2c(C)cc(Cl)cc2c1NCCCN1CCOCC1	RAD54 branch 57
COCC(=O)Nc1ccc2c(c1)C(=O)N(C)C[C@H](OC)[C@@H](C)CN(C(=O)NC(C)C)[C@@H](C)CO2	none (no result: N-glyco inh, NSD2 inh)
O=C(COC(=O)c1ccc([N+](=O)[O-])s1)NC(=O)NCc1ccccc1	none
Cc1ccc(S(=O)(=O)N2CCCC2)cc1S(=O)(=O)N1CCCC1	none (no result: RAD52 inh, AF4-AF9 inh)
COc1ccc(NC(=O)Nc2ccc3c(c2)C(=O)N([C@H](C)CO)C[C@@H](C)[C@H](CN(C)Cc2ccccc2)OCCCC[C@@H](C)O3)cc1	RAD52 inh 69 (no result: N-glyco inh, NSD2 inh)
CO[C@H]1CN(C)C(=O)c2cc(NC(=O)CC(F)(F)F)ccc2OC[C@@H](C)NC[C@H]1C	none (no result: N-glyco inh, RAD54 branch, NSD2 inh)
O=C(COc1ccc(C(=O)c2ccccc2)cc1)NCc1ccc(F)cc1	N-glyco inh 29 (no result: RAD52 inh, RAD54 branch, AF4-AF9 inh)
COc1ccc2c(c1)OC1(C)CC2C(C(=O)c2ccccc2OC)C(=O)N1 (centres undefined)	AF4-AF9 inh 49 (no result: NSD2 inh)
O=C(O)c1ccc(NC2=C(N3CCOCC3)C(=O)c3ccccc3C2=O)cc1	NSD2 inh 95.4 (no result: RAD52 inh, RAD54 branch, AF4-AF9 inh)
Cc1ccccc1NC(=S)c1nc2ccccc2[nH]1	AF4-AF9 inh 27
CC(=O)c1ccc(NC2=C(N3CCOCC3)C(=O)c3ccccc3C2=O)cc1	none (no result: RAD52 inh, FN deposition inh, AF4-AF9 inh, NSD2 inh)
CCc1cccc(CC)c1NC(=O)CN1C2CCCC1CC(NC(=O)Nc1cccc(OC)c1)C2 (centres undefined)	N-glyco inh 38.8 (no result: RAD54 branch)
COc1ccc(NC(=O)Nc2ccc3c(c2)C(=O)N([C@@H](C)CO)C[C@H](C)[C@@H](CN(C)Cc2ccccc2)OCCCC[C@@H](C)O3)cc1	RAD52 inh 56 (no result: N-glyco inh, NSD2 inh)
O=C(/C=C(\c1ccc(Cl)cc1)n1cncn1)c1ccc(Cl)cc1	N-glyco inh 27 (no result: FN deposition inh, AF4-AF9 inh, NSD2 inh)
COc1ccc(OC)c(C(=O)CN2CCN(S(=O)(=O)c3ccc(Br)cc3)CC2)c1	none (no result: RAD52 inh, FN deposition inh, AF4-AF9 inh)
O=C(NC1CCCCC1)N1CC(=O)N2[C@@H](CO)[C@H](c3ccc(-c4cccnc4)cc3)[C@@H]2C1	none (no result: N-glyco inh, RAD54 branch, NSD2 inh)
COc1ccc(NC(=O)N[C@@H]2CC[C@@H](CCNC(=O)CCN3CCCCC3)O[C@H]2CO)cc1	none (no result: N-glyco inh, NSD2 inh)
COc1ccc2c3c(n(C)c2c1)[C@@H](CO)NCC31CN(CC2CCOCC2)C1	RAD52 inh 75, AF4-AF9 inh 32 (no result: N-glyco inh, RAD54 branch, NSD2 inh)
Cc1cc(=O)n2ccccc2c1C#N	none (no result: RAD52 inh, AF4-AF9 inh)
C[C@@H]1CN([C@@H](C)CO)C(=O)c2cc(NC(=O)c3ccccc3)ccc2O[C@@H](C)CCCCO[C@H]1CN(C)S(=O)(=O)c1cn(C)cn1	none (no result: N-glyco inh, RAD54 branch, NSD2 inh)
COc1ccc(COC[C@]23NC(=O)N[C@H](c4ccccc4O2)[C@H]3CO)cc1	AF4-AF9 inh 25.6 (no result: N-glyco inh, FN deposition inh, NSD2 inh)
CN(C)CCCNC(=O)C[C@@H]1CC[C@H]2[C@@H](COC[C@H](O)CN2CC2CCCCC2)O1	RAD52 inh 65 (no result: N-glyco inh, RAD54 branch, NSD2 inh)
Cn1c(SCC(=O)Nc2ccccc2C(F)(F)F)nc2c(c1=O)SCC2	none
Cc1ccc(S(=O)(=O)N2C[C@H](O)COC[C@H]3O[C@H](CC(=O)NCC4CCCCC4)CC[C@@H]32)cc1	RAD52 inh 65 (no result: N-glyco inh, NSD2 inh)
COc1ccc2c3c(n(C)c2c1)[C@@H](CO)N(C(=O)C1CCCC1)CC31CCN(Cc2cccc(F)c2)CC1	AF4-AF9 inh 38 (no result: N-glyco inh, FN deposition inh, RAD54 branch, NSD2 inh)
CCCCNC(=O)CCC(=O)Nc1ccc2nc(N3CCN(C)CC3)cc(C)c2c1	none
C[C@H](CO)N1C[C@H](C)[C@H](CN(C)C(=O)CN(C)C)Oc2cc(C#Cc3ccc(F)cc3)ccc2S1(=O)=O	RAD52 inh 60 (no result: N-glyco inh, NSD2 inh)
O=c1cc(-c2cccnc2)oc2c1ccc1ccccc12	RAD54 branch 60.2
C[C@@H]1CN([C@H](C)CO)S(=O)(=O)c2ccc(C#Cc3ccc(F)cc3)cc2O[C@@H]1CN(C)C(=O)CN(C)C	RAD52 inh 65 (no result: N-glyco inh, NSD2 inh)
O=C(C[C@@H]1C/C=C/CC[C@H](Cc2ccc(F)cc2)C(=O)OC[C@@H](Cc2ccccc2)NC1=O)N[C@H](CO)Cc1ccccc1	N-glyco inh 126 (no result: NSD2 inh)
COc1ccc2c3c(n(C)c2c1)[C@H](CO)NCC31CN(CC2CC2)C1	RAD52 inh 62 (no result: N-glyco inh, FN deposition inh, RAD54 branch, NSD2 inh)
COC(=O)c1ccc(NC(=O)c2nc(S(=O)(=O)Cc3cccc(C)c3)ncc2Cl)cc1	FN deposition inh 53 (no result: NSD2 inh)
Cn1cnc([N+](=O)[O-])c1Sc1nc2ccccc2[nH]1	N-glyco inh 29
